# Experimental data as given in ChEMBL document CHEMBL1811899, “Synthesis and evaluation of novel 2-butyl-4-chloro-1-methylimidazole embedded chalcones and pyrazoles as angiotensin converting enzyme (ACE) inhibitors” (Bioorg Med Chem, 2011).
# The source made the active and inactive calls. The calls are words filed in the database; no cut-off is given here.
# What was measured:
# [1] = target: T1, Angiotensin-converting enzyme (Oryctolagus cuniculus) (UniProt P12822); test: Inhibition of rabbit lung ACE assessed as reduction in hippuryl-histidyl-leucine substrate at 3 uM by colorimetric assay
# T1 sequence (whole entry): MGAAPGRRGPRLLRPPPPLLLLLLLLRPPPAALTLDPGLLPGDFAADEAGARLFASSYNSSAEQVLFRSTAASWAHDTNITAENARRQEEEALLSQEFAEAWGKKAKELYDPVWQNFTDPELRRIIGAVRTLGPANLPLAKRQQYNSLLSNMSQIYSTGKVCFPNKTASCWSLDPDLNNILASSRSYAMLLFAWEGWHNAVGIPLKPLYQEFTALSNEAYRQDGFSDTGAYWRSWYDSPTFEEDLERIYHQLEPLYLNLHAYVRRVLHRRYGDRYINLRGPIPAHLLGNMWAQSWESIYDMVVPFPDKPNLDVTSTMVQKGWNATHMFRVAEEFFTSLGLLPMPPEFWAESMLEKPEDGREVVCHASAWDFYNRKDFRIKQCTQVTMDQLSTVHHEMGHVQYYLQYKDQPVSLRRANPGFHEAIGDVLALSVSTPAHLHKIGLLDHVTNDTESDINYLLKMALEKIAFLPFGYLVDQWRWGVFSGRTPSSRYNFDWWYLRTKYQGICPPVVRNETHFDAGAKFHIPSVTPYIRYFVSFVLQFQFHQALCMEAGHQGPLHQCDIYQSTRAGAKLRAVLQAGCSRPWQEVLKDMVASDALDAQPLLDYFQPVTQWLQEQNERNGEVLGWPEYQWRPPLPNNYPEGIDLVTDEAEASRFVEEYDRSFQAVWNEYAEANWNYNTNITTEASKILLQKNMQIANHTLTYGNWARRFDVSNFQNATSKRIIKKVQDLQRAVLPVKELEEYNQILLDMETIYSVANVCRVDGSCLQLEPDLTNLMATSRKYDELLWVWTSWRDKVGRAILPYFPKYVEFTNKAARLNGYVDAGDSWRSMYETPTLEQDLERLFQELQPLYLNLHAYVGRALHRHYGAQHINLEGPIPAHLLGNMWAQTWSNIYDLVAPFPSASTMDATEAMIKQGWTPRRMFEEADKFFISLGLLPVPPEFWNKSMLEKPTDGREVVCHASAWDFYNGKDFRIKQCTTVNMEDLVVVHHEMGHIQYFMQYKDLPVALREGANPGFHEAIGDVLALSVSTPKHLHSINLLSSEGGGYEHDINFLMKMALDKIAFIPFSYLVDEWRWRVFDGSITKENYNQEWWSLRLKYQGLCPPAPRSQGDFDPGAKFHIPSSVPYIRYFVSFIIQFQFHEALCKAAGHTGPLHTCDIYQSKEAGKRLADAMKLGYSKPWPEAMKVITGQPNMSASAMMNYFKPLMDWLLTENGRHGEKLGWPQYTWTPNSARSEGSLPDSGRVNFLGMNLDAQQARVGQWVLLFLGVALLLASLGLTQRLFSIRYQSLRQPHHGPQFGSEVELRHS
# Procedure, shortened: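 Rabbit lung homogenised (1 g in 10 mL of 0.05 M sodium borate, pH 8.2, with 0.3 M NaCl and 0.5% Triton X-100, 4 °C) and centrifuged to give the ACE source. Enzyme and test solution preincubated 10 min at 37 °C. The reaction was started with borate/NaCl buffer plus 5 mM HHL stock and run 30 min at 37 °C. Released hippuric acid was reacted with pyridine and benzenesulfonyl chloride, and the yellow product read at 410 nm. Inhibition% = 100 − (T/C)×100.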
# [2] = target: T2, Angiotensin-converting enzyme (Oryctolagus cuniculus, UniProt P12822); test: (§1) Inhibition of rabbit lung ACE assessed as reduction in hippuryl-histidyl-leucine substrate by colorimetric assay
# T2 sequence (P12822 whole entry): T1 sequence (whole entry)
# Procedure, shortened: (§2)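 ACE came from a rabbit lung homogenate in 0.05 M sodium borate, pH 8.2, 0.3 M NaCl, 0.5% Triton X-100 at 4 °C, centrifuged. Enzyme was preincubated with compound for 10 min at 37 °C, then run for 30 min at 37 °C with 5 mM HHL stock in borate/NaCl buffer. Hippuric acid was derivatised with pyridine and benzenesulfonyl chloride and read at 410 nm. IC50 was taken from % inhibition versus concentration curves; means of three experiments.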
# [3] = target: T1, Angiotensin-converting enzyme (Oryctolagus cuniculus); test: as §1; procedure, shortened: as §2
Compound,inhibition [1],IC50 [2] [mM],inhibition [3]
CCCCc1nc(Cl)c(/C=C/C(=O)c2ccc(C)cc2)n1C,Active,,
CCCCc1nc(Cl)c(/C=C/C(=O)c2cccnc2)n1C,Active,,
CCCCc1nc(Cl)c(/C=C/C(=O)c2ccc[nH]2)n1C,,0.00224,Dose-dependent effect
CCCCc1nc(Cl)c(/C=C/C(=O)c2ccc([N+](=O)[O-])cc2)n1C,Active,,
CCCCc1nc(Cl)c(/C=C/C(=O)c2ccc3oc4ccccc4c3c2)n1C,Active,,
CCCCc1nc(Cl)c(/C=C/C(=O)c2cccc(Br)n2)n1C,Active,,
O=c1cc(-c2ccc(O)cc2)oc2cc(O)cc(O)c12 [APIGENIN],,0.28,
CCCCc1nc(Cl)c(/C=C/C(=O)c2ccco2)n1C,Active,,
CCCCc1nc(Cl)c(/C=C/C(=O)c2ccc(OC)cc2)n1C,Active,,
CCCCc1nc(Cl)c(/C=C/C(=O)c2ccc(Cl)s2)n1C,Active,0.0036,Dose-dependent effect
CCCCc1nc(Cl)c(/C=C/C(=O)c2ccc3c(c2)c2ccccc2n3C)n1C,Active,,
CCCCc1nc(Cl)c(/C=C/C(=O)c2cccs2)n1C,Active,,
CCCCc1nc(Cl)c(/C=C/C(=O)c2ccccc2)n1C,Active,,
CCCCc1nc(Cl)c(/C=C/C(=O)c2ccc3sc4ccccc4c3c2)n1C,,0.00268,Dose-dependent effect
O=C(/C=C/c1ccc(O)c(O)c1)c1ccc(O)cc1O [BUTEIN],,0.73,
CCCCc1nc(Cl)c(/C=C/C(=O)c2cc(OC)c(OC)c(OC)c2)n1C,Active,,
CCCCc1nc(Cl)c(/C=C/C(=O)c2ccc(Br)s2)n1C,Active,,

# Second part, the compound after the results:
inhibition [1],IC50 [2] [mM],inhibition [3],Compound
,1.8,,CCCCc1nc(Cl)c(C2CC(c3ccc(Cl)s3)=NN2C(C)=O)n1C (stereo not given)
inactive,,,CCCCc1nc(Cl)c(C2CC(c3cccc4ccccc34)=NN2C(C)=O)n1C (stereo not given)
Active,,,CCCCc1nc(Cl)c(/C=C/C(=O)c2ccc3ccccc3c2)n1C
Active,,,CCCCc1nc(Cl)c(/C=C/C(=O)c2cccc3ccccc23)n1C
,2.22,,CCCCc1nc(Cl)c(C2CC(c3ccc([N+](=O)[O-])cc3)=NN2C(C)=O)n1C (stereo not given)
,2.12,,CCCCc1nc(Cl)c(C2CC(c3cc(OC)c(OC)c(OC)c3)=NN2C(C)=O)n1C (stereo not given)
,2.35,,CCCCc1nc(Cl)c(C2CC(c3ccco3)=NN2C(C)=O)n1C (stereo not given)
,2.33,,CCCCc1nc(Cl)c(C2CC(c3ccc(OC)cc3)=NN2C(C)=O)n1C (stereo not given)
,2.01,,CCCCc1nc(Cl)c(C2CC(c3ccc4sc5ccccc5c4c3)=NN2C(C)=O)n1C (stereo not given)
